These results are taken from article PMC11951523 (Genome Biology, 2025).

The target of data set [1] is T1, SpyCas9 (Streptococcus pyogenes serotype M1, UniProt Q99ZW2). In words: biochemical. The note with it: for IC50: Spy Cas9; for activity on Cas9 (structure–activity relationship of pamoic acid): SpyCas9, standard assay conditions.
In data set [2] the test system is SpyCas9. The experiment in a line: biochemical. Also on record: species or system Streptococcus pyogenes.
Data set [3] has as its target T2, SauCas9 (Staphylococcus aureus, UniProt J7RUA5).
T2 sequence (J7RUA5 1-1053): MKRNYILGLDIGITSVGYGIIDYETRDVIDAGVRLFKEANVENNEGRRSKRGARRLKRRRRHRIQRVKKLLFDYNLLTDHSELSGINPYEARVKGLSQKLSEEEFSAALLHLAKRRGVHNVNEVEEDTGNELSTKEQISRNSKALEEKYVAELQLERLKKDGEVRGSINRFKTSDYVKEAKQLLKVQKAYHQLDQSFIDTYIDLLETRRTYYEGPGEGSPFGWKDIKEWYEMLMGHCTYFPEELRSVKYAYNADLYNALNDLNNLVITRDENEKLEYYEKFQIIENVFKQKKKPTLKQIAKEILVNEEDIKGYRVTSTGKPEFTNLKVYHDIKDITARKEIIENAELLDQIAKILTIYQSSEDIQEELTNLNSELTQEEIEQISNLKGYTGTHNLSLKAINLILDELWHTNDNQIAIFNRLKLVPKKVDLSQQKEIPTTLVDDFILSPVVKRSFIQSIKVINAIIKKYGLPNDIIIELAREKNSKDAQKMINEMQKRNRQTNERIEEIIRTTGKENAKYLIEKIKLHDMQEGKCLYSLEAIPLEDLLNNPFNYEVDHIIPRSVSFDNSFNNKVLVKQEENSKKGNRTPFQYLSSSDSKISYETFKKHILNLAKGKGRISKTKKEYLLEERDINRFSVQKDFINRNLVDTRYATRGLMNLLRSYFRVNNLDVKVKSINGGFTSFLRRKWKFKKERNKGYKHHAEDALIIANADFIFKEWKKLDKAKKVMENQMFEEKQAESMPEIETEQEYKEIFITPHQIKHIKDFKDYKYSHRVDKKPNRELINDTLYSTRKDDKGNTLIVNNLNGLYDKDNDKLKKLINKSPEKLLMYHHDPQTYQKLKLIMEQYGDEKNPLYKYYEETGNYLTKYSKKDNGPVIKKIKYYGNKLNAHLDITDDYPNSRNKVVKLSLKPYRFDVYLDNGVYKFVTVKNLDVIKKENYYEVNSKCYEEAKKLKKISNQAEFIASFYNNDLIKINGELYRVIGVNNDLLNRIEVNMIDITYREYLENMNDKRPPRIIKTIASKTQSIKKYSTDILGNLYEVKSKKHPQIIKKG
In words: In vitro purified enzyme activity assay for SauCas9. As to conditions: IC50, in vitro purified enzyme assay, Sau Cas9. The format is biochemical.

The target in data set [4] is T1, SpyCas9. The experiment in a line: Two-plasmid-based bacterial survival assay. It counts as cell-based. The note with it: IC50, bacteria-based assay, Spy Cas9; bacterial survival assay using pCas and pTarget-sgSSEA plasmids, E. coli MG1655. Put shortly: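 E. coli MG1655 competent cells carrying pCas (SpyCas9) electroporated with pTarget-sgSSEA, or the pT-sgControl plasmid as reference. Test compound added to the electroporated bacteria for 1.5 h at 32 °C, then plated on LB with kanamycin and spectinomycin and incubated overnight. Colonies counted and expressed as a percentage of the compound-treated sgControl strain at the same concentration (100%).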

The target of data set [5] is T1, SpyCas9. The format is cell-based. The method, boiled down:
(§1)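 MG1655 competent cells carrying pCas (SpyCas9 or SauCas9) were electroporated with 300 ng pTarget-sgSSEA (867 bp) or its Sau version, which carries an 867-bp homologous recombination repair template. Test compound was added to 700 μl LB right after electroporation, held 1.5 h at 32 °C, then plated on LB agar with 100 μg/ml kanamycin and 100 μg/ml spectinomycin. The SSEA site was genotyped by PCR.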

Data set [6] deals with T2, SauCas9. The format is cell-based. The method, boiled down: as §1
The target of data set [7] is T1, SpyCas9. The experiment in a line: GFP-disruption assay in HEK293FT cells. It counts as cell-based.
Data set [8] concerns the target T1, SpyCas9. It counts as cell-based. Put shortly:
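HEK293FT cells, ~2 × 10^5 per well, were seeded 1 day before transfection (Lipofectamine 3000) with 1 μg PX459-SpyCas9-sgCOSMC, -sgEMX1 or -sgControl. Test compound was added 0 or 6 h post-transfection, and cells were kept 24 h at 37 °C, then selected with 2.5 μg/ml puromycin for 36–48 h. Target loci were PCR-amplified, Sanger-sequenced and scored by TIDE.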
This is another data set of the same source.

Data set [9] deals with T2, SauCas9. The experiment in a line: SauCas9-mediated genome editing of COSMC in HEK293FT cells, TIDE analysis. The format is cell-based. The method, boiled down:
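HEK293FT wt cells were co-transfected (Lipofectamine 3000) with 1 μg miniCMV-SaCas9 and 1 μg pGL3 carrying sgCOSMC-Sau or sgControl. Test compound was added right after transfection for 24 h, followed by 2.5 μg/ml puromycin selection. The COSMC locus was PCR-amplified (40 cycles), Sanger-sequenced, and editing efficiency was obtained by TIDE analysis.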

The target in a further data set is BE4 base editor (Streptococcus pyogenes, UniProt Q99ZW2, D10A). The experiment in a line: BE4-mediated base editing of EMX1 in HEK293FT cells, EditR analysis. It counts as cell-based.
The target in the next data set is FnoCas12a (Francisella tularensis subsp. novicida, UniProt A0Q7Q2). The format is biochemical.
The subject of a further data set is LbaCas12a. The experiment in a line: LbaCas12a activity assay. It counts as biochemical, Lachnospiraceae bacterium. As to conditions: complete inhibition refers to 50 μM or above.
The subject of data set [10] is SpyCas9-mediated genome editing of PCSK9. In words: SpyCas9-mediated anti-PCSK9 mouse model by hydrodynamic injection. As to conditions: for plasma total cholesterol restored to the level of the control: 3rd blood collection. The format is in vivo, BALB/c mice. The method, boiled down:
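On days 1, 4 and 7, 90 μg PX459-SpyCas9-sgPCSK9 or -sgControl in 2 ml saline was injected hydrodynamically into the tail vein over 5–8 s. Orbital blood (~100 μl) was taken days 2, 5 and 8, and heparin plasma (20 μl) was assayed by PCSK9 ELISA.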

For another data set, the system named is E. coli MG1655. The experiment in a line: Toxicity to bacteria in the two-plasmid-based bacterial survival assay. As to conditions: for toxicity to E. coli: MG1655, bacterial survival assay. The format is cell-based. The method, boiled down:
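MG1655 pCas-competent cells were electroporated with pT-sgControl. Test compound was added to 700 μl LB immediately afterwards and incubated 1.5 h at 32 °C, then plated on LB agar with kanamycin and spectinomycin (100 μg/ml each). Colonies were counted after overnight incubation; biological replicates n = 3.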

For data set [11] the following is noted: in humans; cited from earlier work.
Data set [12] concerns the target T1, SpyCas9. The experiment in a line: Surface plasmon resonance assay. It counts as binding. The method, boiled down:
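His-tagged SpyCas9, Ni–NTA purified and imidazole-eluted, amine-coupled to a CM5 chip at 100 μg/ml. Test compounds were diluted in 1× PBST to a series of concentrations and injected at 30 μl/min, with 120 s association and 120 s dissociation. Equilibrium KD was fitted from the response curves.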
Background: SPR reads the build-up and loss of mass on a sensor chip optically.

Setting [13] is: IC50, in vitro purified enzyme assay, linear substrates (87 bp oligonucleotide or 2.5 kb linear DNA).
Where [14] appears, read: IC50, in vitro purified enzyme assay, supercoil (circular) plasmid substrate pcDNA3.1/CT-GFP.
Where [15] appears, read: linear substrates (87 bp oligonucleotide).
Setting [16] is: supercoil (circular) plasmid substrate.

By IC50 is commonly meant the concentration that inhibits the measured activity by half. The term Kd denotes the constant that tells how readily two partners part at equilibrium.

Read-outs that look alike come from different tables or passages of the source.

Regarding `O=C(O)c1cc2ccccc2c(Cc2c(O)c(C(=O)O)cc3ccccc23)c1O` [Pamoic acid], the IC50 against SpyCas9 [1] (setting [13]) is 10 to 20 µM; against SpyCas9 [1] (setting [14]), 400 to 600 µM; against SauCas9 [3] (setting [15]), 25 to 50 µM; against SauCas9 [3] (setting [16]) it was 500 to 1000 µM; on SpyCas9 [4], 200 to 400 µM; on SpyCas9 [5] it was ~400 µM. The IC50 at SauCas9 [6] was 250 to 500 µM; at SpyCas9 [7], 20 to 50 µM; against SpyCas9 [8] it was 20 to 50 µM; against SauCas9 [9] it was 20 to 50 µM; at BE4 base editor, ~50 µM. Moreover, the “effect of mutation of catalytic residues D10 or H840 on the IC50” value in the data set on SpyCas9 [2] was “did not affect”. Also, the “effect on the activity of FnoCas12a” value at FnoCas12a is “inactive to or weakly inhibited”. Also, the “effect on the activity of LbaCas12a” value in the data set on LbaCas12a is “inactive to or weakly inhibited”. Moreover, the “plasma total cholesterol restored to the level of the control” value in [10] (80 mg/kg) and in data set [10] (160 mg/kg) was “largely restored” throughout. Further, the “effect on the basal level of PCSK9 in vehicle-treated (sgControl) mice” value in data set [10] (160 mg/kg) is “did not interfere”. In data set [10] (80 or 160 mg/kg intraperitoneal, 1st, 2nd, or 3rd treatment cycle), the “restoration of plasma PCSK9 level” value is recorded as “completely restore”. The “dose from which a dose-dependent preventative effect on plasma PCSK9 starts” value in data set [10] (intraperitoneal) is given as ≥ 20 mg/kg. Moreover, in [10] (medium dose of 40 mg/kg), the “effect on PCSK9 allele modifications in liver (NGS)” value is on record as “largely reduced but not totally prevented”. Further, the “toxicity to E. coli” value with E. coli MG1655 was “did not appear to be much toxic”. Besides, the “site of metabolism / elimination” value in data set [11] is listed as “mainly metabolized in human liver”.

With `OCCOCCN1CCN(C(c2ccccc2)c2ccc(Cl)cc2)CC1` (stereo not shown) [Hydroxyzine pamoate], the figures for the IC50 against SpyCas9 [1] (setting [13]) and against SpyCas9 [1] (setting [14]) were 20 to 50 µM and > 200 µM, respectively.

Consider `CC1(C)[C@@H](OC(=O)CCC(=O)O)CC[C@]2(C)[C@H]3C(=O)C=C4[C@@H]5C[C@@](C)(C(=O)O)CC[C@]5(C)CC[C@@]4(C)[C@]3(C)CC[C@@H]12` [Carbenoxolone], for which the IC50 against SpyCas9 [1] (setting [13]) is 5 to 10 µM; against SpyCas9 [1] (setting [14]), ~100 µM; against SauCas9 [3] (setting [15]) it was 25 to 50 µM; against SauCas9 [3] (setting [16]) it was 100 to 200 µM; against SpyCas9 [4], ~200 µM; against SpyCas9 [5], 50 to 100 µM. Also, the half-maximal inhibitory concentration (IC50) at SauCas9 [6] was 100 to 200 µM; on SpyCas9 [7] it was 10 to 20 µM; at SpyCas9 [8], 20 to 50 µM; against SauCas9 [9], 20 to 50 µM; at BE4 base editor, 20 to 50 µM. Besides, the “effect of mutation of catalytic residues D10 or H840 on the IC50” value in the data set on SpyCas9 [2] is “did not affect”. Also, the “effect on the activity of FnoCas12a” value at FnoCas12a is “inactive to or weakly inhibited”. The “effect on the activity of LbaCas12a” value in the data set on LbaCas12a was “inactive to or weakly inhibited”. The “effect on the basal level of PCSK9 in vehicle-treated (sgControl) mice” value in [10] (160 mg/kg) is given as “did not interfere”. Besides, the “plasma total cholesterol restored to the level of the control” value in [10] (160 mg/kg) is given as “largely restored”. The “preventive effect on loss of plasma PCSK9” value in data set [10] (high doses of 80 or 160 mg/kg, 2nd or 3rd treatment cycle) is “strong preventive effects”. In addition, the “toxicity to E. coli” value with E. coli MG1655 is “did not appear to be much toxic”.

As to `COc1cccc2c1C(=O)c1c(O)c3c(c(O)c1C2=O)C[C@@](O)(C(=O)CO)C[C@@H]3O[C@H]1C[C@H](N)[C@@H](O)[C@H](C)O1` [Epirubicin], the IC50 fell in the range of 2 to 5 µM at SpyCas9 [1] (setting [13]); 2 to 5 µM on SpyCas9 [1] (setting [14]); 6.25 to 12.5 µM at SauCas9 [3] (setting [15]); 3.13 to 6.25 µM at SauCas9 [3] (setting [16]); 3.13 to 6.25 µM against SpyCas9 [4]; 6.25 to 12.5 µM at SpyCas9 [5]. Besides, the IC50 on SauCas9 [6] is ~6.25 µM. For the same molecule, at SpyCas9 [12], the Kd was > 1000 µM. Also, on FnoCas12a, the “effect on the activity of FnoCas12a” value is “completely inhibit”. Also, in the data set with LbaCas12a, the “effect on the activity of LbaCas12a” value is “completely inhibit”. Further, the “toxicity to electroporated bacteria” value with E. coli MG1655 (at a concentration of 50 μM) is given as “significant toxicity”. The “site of metabolism / elimination” value in data set [11] is recorded as “mainly metabolized in human liver”.

For the molecule `CN1CCCN=C1/C=C/c1cccc(O)c1` [Oxantel pamoate], the IC50 at SpyCas9 [1] (read-out: IC50, in vitro purified enzyme assay, supercoil (circular) plasmid substrate pcDNA3.1/CT-GFP) is > 200 µM.

Consider `O=C(O)c1cc(/N=N/c2ccc(O)c(C(=O)O)c2)ccc1O` [Olsalazine, olsalazine], for which the “activity on Cas9 (structure–activity relationship of pamoic acid)” value (“activity on Cas9” for short) on SpyCas9 [1] is “inactive”.

With `Nc1ccc(O)c(C(=O)O)c1` [5-aminosalicylic acid], the “activity on Cas9” value on SpyCas9 [1] was “inactive”.

With `O=C(O)c1ccccc1O` [Salicylic acid, salicylic acid], the “activity on Cas9” value on SpyCas9 [1] was “inactive”.
